Test results reported in ChEMBL document CHEMBL5149988, “Structure-Based Design of Selective Salt-Inducible Kinase Inhibitors” (J Med Chem, 2021).

Assay: Metabolic stability in Sprague-Dawley rat liver microsomes assessed as parent compound remaining incubated for 1 hrs by HPLC analysis
Type: ADME, Microsome
Conditions: read-out: Stability
Method in brief: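 Rat (Sprague-Dawley) activated liver microsome mix; compound incubated at 37 °C and sampled at 0, 15, 30 and 60 min. Unmetabolized parent quantified by HPLC.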

remaining at 1 h: > 90%
Structure (SMILES): CNc1ncc2cc(-c3ccc(-c4ncccc4F)cc3Cl)c(=O)n(C[C@H]3OC[C@H](N)CO3)c2n1
